Laboratory results as given in ChEMBL document CHEMBL3860034, “Development of Potent and Selective S. aureus Sortase A Inhibitors Based on Peptide Macrocycles” (ACS Med Chem Lett, 2016).
Calls of active or inactive are those of the source. The calls are words filed in the database; no cut-off is given here. *1 amine or outer side, *2 acyl side, *3 side chain or, on linkers, in order; H or OH if unused. Where a SMILES comes first, the peptide text is derived from it. Bridges are numbered along the chain shown (N, C = ends). TBMB = c1c(C[*:1])cc(C[*:3])cc1C[*:2]

Columns and labels:
Sortase A [1] = target: T1, Sortase A (Staphylococcus aureus, UniProt Q9S446); experiment: Inhibition of Staphylococcus aureus His6-biotinylated SrtA expressed in Escherichia coli XL1-blue using Dabcyl-LPETG-Edans as substrate assessed as residual activity by fluorescence assay
T1 sequence (Q9S446 whole entry): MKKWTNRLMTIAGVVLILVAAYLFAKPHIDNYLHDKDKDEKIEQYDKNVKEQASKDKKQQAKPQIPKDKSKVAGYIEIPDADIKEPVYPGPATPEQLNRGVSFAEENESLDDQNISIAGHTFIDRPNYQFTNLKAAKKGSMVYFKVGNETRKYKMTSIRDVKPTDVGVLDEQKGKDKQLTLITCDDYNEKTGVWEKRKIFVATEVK
Method in brief: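 (His)6-SrtA26−206 from E. coli XL1-blue, purified by Ni affinity and gel filtration. Enzyme at 2.5 μM incubated with varied peptide concentrations (up to 300 μM). Residual activity measured with 20 μM Dabcyl-LPETG-Edans and 200 μM triglycine in 50 mM Tris-Cl pH 7.4, 150 mM NaCl, 5 mM CaCl2, 0.1% BSA, 37 °C. Fluorescence read at ex 350/em 480 nm. Ki from Supporting Information equations; at least three measurements.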

Sortase A [2] = target: T1, Sortase A; experiment: Binding affinity to Staphylococcus aureus His6-biotinylated SrtA expressed in Escherichia coli XL1-blue using fluorescein-tagged compound after 15 mins by fluorescence polarization
Method in brief: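 Serial dilutions of SrtA mixed with 200 nM fluorescein-labeled bicyclic peptide in 50 mM Tris-Cl pH 7.4, 150 mM NaCl, 5 mM CaCl2; 15 min at room temperature. Fluorescence polarization read at 485 nm excitation / 535 nm emission. Kd obtained by nonlinear regression of polarization against total SrtA concentration.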

Sortase A [3] = target: T1, Sortase A; experiment: (§1) Inhibition of SrtA-mediated incorporation of Fluo-GSLPETGGS substrate to cell wall of Staphylococcus aureus Newman after 24 hrs by fluorescence assay; design: species or system Staphylococcus aureus subsp. aureus str. Newman
[4] = target: T2, Sortase A (Staphylococcus aureus) (UniProt Q9S446); experiment: as §1; details: Staphylococcus aureus subsp. aureus str. Newman
T2 sequence (whole entry): T1 sequence (Q9S446 whole entry)

Staphylococcus aureus = experiment: Induction of Fluo-GSLPETGGS substrate transfer to cell wall of SrtA knockout Staphylococcus aureus SKM12 at 1 mM after 24 hrs by fluorescence assay; format: functional
[5] = Inhibition of recombinant Staphylococcus aureus SrtA N24 deletion mutant by using abz-LPATG-dnp as substrate
[6] = target: Urokinase-type plasminogen activator (Homo sapiens, UniProt P00749); experiment: Inhibition of human uPA using fluorogenic Z-Gly-Gly-Arg-AMC as substrate

Structure (SMILES)	Ki (Sortase A [1]) [µM]	other results
CC(C)C[C@@H]1NC(=O)[C@H](CCC(N)=O)NC(=O)[C@@H]2CCCN2C(=O)[C@@H](NC(=O)[C@H](C)N)CSCc2cc3cc(c2)CSC[C@H](NC(=O)[C@@H]2CCCN2C(=O)[C@@H]2CCCN2C1=O)C(=O)N[C@@H](CCCNC(=N)N)NC(=O)[C@H](C(C)C)NC(=O)[C@H](CO)C(=O)N[C@H](C(=O)NCC(N)=O)CSC3	4.3	Kd (Sortase A [2]): 8.8 µM
CC(C)C[C@@H]1NC(=O)[C@H](CCC(N)=O)NC(=O)[C@@H]2CCCN2C(=O)[C@@H]2CSCc3cc(cc(c3)CSC[C@@H](C(=O)NCC(N)=O)NC(=O)[C@@H]3CCCN3C(=O)[C@@H]3CCCN3C1=O)CSC[C@H](NC(=O)[C@H](C)N)C(=O)N[C@@H]([C@@H](C)O)C(=O)N[C@@H](CCC(N)=O)C(=O)N[C@@H](CCCNC(=N)N)C(=O)N2 (H-ACTQRCPQLPPCG-NH2; linker 2-6-12 via TBMB)	2.4	Kd (Sortase A [2]): 1.5 µM
CC(C)C[C@@H]1NC(=O)[C@H](CCC(N)=O)NC(=O)[C@@H]2CCCN2C(=O)[C@@H]2CSCc3cc(cc(c3)CSC[C@@H](C(=O)NCC(=O)O)NC(=O)[C@@H]3CCCN3C(=O)[C@@H]3CCCN3C1=O)CSC[C@H](NC(=O)[C@H](C)N)C(=O)N[C@@H]([C@@H](C)O)C(=O)N[C@@H](CO)C(=O)N[C@@H](CCCNC(=N)N)C(=O)N2 (H-ACTSRCPQLPPCG-OH; linker 2-6-12 via TBMB)	1.8	–
CC[C@H](C)[C@@H]1NC(=O)CNC(=O)[C@H](CCC(N)=O)NC(=O)[C@@H](NC(=O)[C@H](C)N)CSCc2cc3cc(c2)CSC[C@H](NC(=O)[C@@H]2CCCN2C(=O)[C@@H]2CCCN2C(=O)[C@H](CC(C)C)NC1=O)C(=O)NCC(=O)N[C@@H](CCCNC(=N)N)C(=O)NCC(=O)NCC(=O)NCC(=O)N[C@H](C(=O)NCC(N)=O)CSC3 (H-ACQGILPPCGRGGGCG-NH2; linker 2-9-15 via TBMB)	42	–
CC(C)C[C@@H]1NC(=O)[C@H](CCC(N)=O)NC(=O)[C@@H]2CCCN2C(=O)[C@@H]2CSCc3cc(cc(c3)CSC[C@@H](C(=O)NCC(=O)O)NC(=O)[C@@H]3CCCN3C(=O)[C@@H]3CCCN3C1=O)CSC[C@H](NC(=O)[C@H](C)N)C(=O)N[C@@H](Cc1c[nH]cn1)C(=O)N[C@@H](CO)C(=O)N[C@@H](CCCNC(=N)N)C(=O)N2 (H-ACHSRCPQLPPCG-OH; linker 2-6-12 via TBMB)	1.1	IC50 (Sortase A [3]): 167 µM; inhibition [4]: Dose-dependent effect; Activity (Staphylococcus aureus): Active
O=S(=O)(O)c1cccc(-c2nn3c(-c4ccncc4)nnc3s2)c1	–	IC50 [5]: 9.3 µM
CC(C)C[C@@H]1NC(=O)[C@@H]2CCCN2C(=O)[C@@H](NC(=O)[C@H](C)N)CSCc2cc3cc(c2)CSC[C@H](NC(=O)[C@@H]2CCCN2C(=O)[C@@H]2CCCN2C(=O)[C@H](CC(C)C)NC1=O)C(=O)N[C@@H](Cc1cnc[nH]1)C(=O)N[C@@H](CC(C)C)C(=O)N1CCC[C@H]1C(=O)N[C@@H](CCC(N)=O)C(=O)N[C@H](C(=O)NCC(N)=O)CSC3 (H-ACPLLPPCHLPQCG-NH2; linker 2-8-13 via TBMB)	9.3 to 13.3	–
CC(C)[C@@H]1NC(=O)[C@H](CCC(=O)O)NC(=O)[C@H](Cc2ccc(O)cc2)NC(=O)[C@H](CCCNC(=N)N)NC(=O)[C@@H](CO)NC(=O)[C@H](NC(=O)[C@H](C)N)CSCc2cc3cc(c2)CSC[C@@H](C(=O)NCC(N)=O)NC(=O)[C@@H](C)NC(=O)[C@H](CO)NC(=O)CNC(=O)[C@H](CCCNC(=N)N)NC(=O)CNC(=O)[C@H](CCCNC(=N)N)NC(=O)[C@H](CSC3)NC(=O)[C@H](CC(=O)O)NC1=O	–	Ki [6]: 0.053 µM
CC(C)C[C@@H]1NC(=O)[C@H](CCC(N)=O)NC(=O)[C@H](CCCNC(=N)N)NC(=O)[C@@H](NC(=O)[C@H](C)N)CSCc2cc3cc(c2)CSC[C@H](NC(=O)[C@@H]2CCCN2C(=O)[C@@H]2CCCN2C1=O)C(=O)N[C@@H](CO)C(=O)N[C@@H](Cc1ccccc1)C(=O)N[C@@H](CCC(=O)O)C(=O)N[C@H](C(=O)NCC(N)=O)CSC3 (H-ACRQLPPCSFECG-NH2; linker 2-8-12 via TBMB)	11.6	–
